{"source": "ChEMBL document CHEMBL1944603", "about": "“An efficient synthesis of highly functionalized novel chromeno[4,3-b]pyrroles and indolizino[6,7-b]indoles as potent antimicrobial and antioxidant agents” (2012)", "format_in_all_cases": "functional", "key": {"Staphylococcus aureus [1]": {"test_system": "Staphylococcus aureus", "assay": "Antimicrobial activity against Staphylococcus aureus at 75 ug/ml by agar diffusion assay", "in_short": "(§1)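 Agar diffusion assay in duplicate against the human bacterial pathogens; tetracycline as reference control.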"}, "Klebsiella pneumoniae [2]": {"test_system": "Klebsiella pneumoniae", "assay": "Antimicrobial activity against Klebsiella pneumoniae at 50 ug/ml by agar diffusion assay", "in_short": "as §1"}, "Pseudomonas aeruginosa [3]": {"test_system": "Pseudomonas aeruginosa", "assay": "Antimicrobial activity against Pseudomonas aeruginosa at 100 ug/ml by agar diffusion assay", "in_short": "as §1"}, "Pseudomonas aeruginosa [4]": {"test_system": "Pseudomonas aeruginosa", "assay": "Antimicrobial activity against Pseudomonas aeruginosa at 50 ug/ml by agar diffusion assay", "in_short": "as §1"}, "[5]": {"test_system": "Radical scavenging activity", "assay": "Antioxidant activity assessed as DPPH free radical scavenging activity at 50 ug by spectrophotometer", "in_short": "(§2)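 DPPH radical scavenging measured spectrophotometrically by Blois's method at 50, 500 and 1000 µg. Absorbance read at 517 nm. Percent scavenging is the absorbance decrease at 517 nm relative to the absorbance of DPPH solution without test compound. L-ascorbic acid as standard.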"}, "Macrophomina phaseolina": {"test_system": "Macrophomina phaseolina", "assay": "Antifungal activity against Macrophomina phaseolina", "in_short": "(§3)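 Agar diffusion assay in duplicate against the plant fungal pathogens; read-out as minimum inhibitory concentration (MIC); carbendazim as reference control.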"}, "Bacillus subtilis [6]": {"test_system": "Bacillus subtilis", "assay": "Antimicrobial activity against Bacillus subtilis at 75 ug/ml by agar diffusion assay", "in_short": "as §1"}, "[7]": {"test_system": "Radical scavenging activity", "assay": "Antioxidant activity assessed as DPPH free radical scavenging activity at 1000 ug by spectrophotometer", "in_short": "as §2"}, "Bacillus subtilis [8]": {"test_system": "Bacillus subtilis", "assay": "Antimicrobial activity against Bacillus subtilis at 100 ug/ml by agar diffusion assay", "in_short": "as §1"}, "Bacillus subtilis [9]": {"test_system": "Bacillus subtilis", "assay": "Antimicrobial activity against Bacillus subtilis at 50 ug/ml by agar diffusion assay", "in_short": "as §1"}, "Pseudomonas aeruginosa [10]": {"test_system": "Pseudomonas aeruginosa", "assay": "Antimicrobial activity against Pseudomonas aeruginosa at 25 ug/ml by agar diffusion assay", "in_short": "as §1"}, "Staphylococcus aureus [11]": {"test_system": "Staphylococcus aureus", "assay": "Antimicrobial activity against Staphylococcus aureus at 25 ug/ml by agar diffusion assay", "in_short": "as §1"}, "Staphylococcus aureus [12]": {"test_system": "Staphylococcus aureus", "assay": "Antimicrobial activity against Staphylococcus aureus at 100 ug/ml by agar diffusion assay", "in_short": "as §1"}, "Staphylococcus aureus [13]": {"test_system": "Staphylococcus aureus", "assay": "Antimicrobial activity against Staphylococcus aureus at 50 ug/ml by agar diffusion assay", "in_short": "as §1"}, "Klebsiella pneumoniae [14]": {"test_system": "Klebsiella pneumoniae", "assay": "Antimicrobial activity against Klebsiella pneumoniae at 25 ug/ml by agar diffusion assay", "in_short": "as §1"}, "Fusarium oxysporum": {"test_system": "Fusarium oxysporum", "assay": "Antifungal activity against Fusarium oxysporum", "in_short": "as §3"}, "Klebsiella pneumoniae [15]": {"test_system": "Klebsiella pneumoniae", "assay": "Antimicrobial activity against Klebsiella pneumoniae at 100 ug/ml by agar diffusion assay", "in_short": "as §1"}, "[16]": {"test_system": "Radical scavenging activity", "assay": "Antioxidant activity assessed as DPPH free radical scavenging activity at 500 ug by spectrophotometer", "in_short": "as §2"}, "Bacillus subtilis [17]": {"test_system": "Bacillus subtilis", "assay": "Antimicrobial activity against Bacillus subtilis at 25 ug/ml by agar diffusion assay", "in_short": "as §1"}, "Pseudomonas aeruginosa [18]": {"test_system": "Pseudomonas aeruginosa", "assay": "Antimicrobial activity against Pseudomonas aeruginosa at 75 ug/ml by agar diffusion assay", "in_short": "as §1"}, "Klebsiella pneumoniae [19]": {"test_system": "Klebsiella pneumoniae", "assay": "Antimicrobial activity against Klebsiella pneumoniae at 75 ug/ml by agar diffusion assay", "in_short": "as §1"}}, "data": [{"compound": "COC(=O)[C@@]1(Cc2c[nH]c3ccccc23)C[C@H]2COc3ccc4ccccc4c3[C@H]2N1", "values": [{"measurement": "inhibition zone (IZ)", "setting": "Staphylococcus aureus [1]", "value": 18, "unit": "mm"}, {"measurement": "inhibition zone (IZ)", "setting": "Klebsiella pneumoniae [2]", "value": 14, "unit": "mm"}, {"measurement": "inhibition zone (IZ)", "setting": "Pseudomonas aeruginosa [3]", "value": 21, "unit": "mm"}, {"measurement": "inhibition zone (IZ)", "setting": "Pseudomonas aeruginosa [4]", "value": 14, "unit": "mm"}, {"measurement": "Activity", "setting": "[5]", "value": 33, "unit": "%"}, {"measurement": "MIC", "setting": "Macrophomina phaseolina", "value": 60, "unit": "µg/mL"}, {"measurement": "inhibition zone (IZ)", "setting": "Bacillus subtilis [6]", "value": 19, "unit": "mm"}, {"measurement": "Activity", "setting": "[7]", "value": 66, "unit": "%"}, {"measurement": "inhibition zone (IZ)", "setting": "Bacillus subtilis [8]", "value": 24, "unit": "mm"}, {"measurement": "inhibition zone (IZ)", "setting": "Bacillus subtilis [9]", "value": 15, "unit": "mm"}, {"measurement": "inhibition zone (IZ)", "setting": "Pseudomonas aeruginosa [10]", "value": 9, "unit": "mm"}, {"measurement": "inhibition zone (IZ)", "setting": "Staphylococcus aureus [11]", "value": 9, "unit": "mm"}, {"measurement": "inhibition zone (IZ)", "setting": "Staphylococcus aureus [12]", "value": 24, "unit": "mm"}, {"measurement": "inhibition zone (IZ)", "setting": "Staphylococcus aureus [13]", "value": 13, "unit": "mm"}, {"measurement": "inhibition zone (IZ)", "setting": "Klebsiella pneumoniae [14]", "value": 10, "unit": "mm"}, {"measurement": "MIC", "setting": "Fusarium oxysporum", "value": 85, "unit": "µg/mL"}, {"measurement": "inhibition zone (IZ)", "setting": "Klebsiella pneumoniae [15]", "value": 23, "unit": "mm"}, {"measurement": "Activity", "setting": "[16]", "value": 52, "unit": "%"}, {"measurement": "inhibition zone (IZ)", "setting": "Bacillus subtilis [17]", "value": 10, "unit": "mm"}, {"measurement": "inhibition zone (IZ)", "setting": "Pseudomonas aeruginosa [18]", "value": 20, "unit": "mm"}, {"measurement": "inhibition zone (IZ)", "setting": "Klebsiella pneumoniae [19]", "value": 20, "unit": "mm"}]}, {"compound": "COC(=O)[C@@]1(Cc2c[nH]c3ccccc23)C[C@H]2COc3ccccc3[C@H]2N1", "values": [{"measurement": "inhibition zone (IZ)", "setting": "Staphylococcus aureus [1]", "value": 20, "unit": "mm"}, {"measurement": "inhibition zone (IZ)", "setting": "Klebsiella pneumoniae [2]", "value": 15, "unit": "mm"}, {"measurement": "inhibition zone (IZ)", "setting": "Pseudomonas aeruginosa [3]", "value": 23, "unit": "mm"}, {"measurement": "inhibition zone (IZ)", "setting": "Pseudomonas aeruginosa [4]", "value": 15, "unit": "mm"}, {"measurement": "Activity", "setting": "[5]", "value": 29, "unit": "%"}, {"measurement": "MIC", "setting": "Macrophomina phaseolina", "value": 60, "unit": "µg/mL"}, {"measurement": "inhibition zone (IZ)", "setting": "Bacillus subtilis [6]", "value": 20, "unit": "mm"}, {"measurement": "Activity", "setting": "[7]", "value": 64, "unit": "%"}, {"measurement": "inhibition zone (IZ)", "setting": "Bacillus subtilis [8]", "value": 26, "unit": "mm"}, {"measurement": "inhibition zone (IZ)", "setting": "Bacillus subtilis [9]", "value": 15, "unit": "mm"}, {"measurement": "inhibition zone (IZ)", "setting": "Pseudomonas aeruginosa [10]", "value": 10, "unit": "mm"}, {"measurement": "inhibition zone (IZ)", "setting": "Staphylococcus aureus [11]", "value": 10, "unit": "mm"}, {"measurement": "inhibition zone (IZ)", "setting": "Staphylococcus aureus [12]", "value": 23, "unit": "mm"}, {"measurement": "inhibition zone (IZ)", "setting": "Staphylococcus aureus [13]", "value": 15, "unit": "mm"}, {"measurement": "inhibition zone (IZ)", "setting": "Klebsiella pneumoniae [14]", "value": 11, "unit": "mm"}, {"measurement": "MIC", "setting": "Fusarium oxysporum", "value": 75, "unit": "µg/mL"}, {"measurement": "inhibition zone (IZ)", "setting": "Klebsiella pneumoniae [15]", "value": 23, "unit": "mm"}, {"measurement": "Activity", "setting": "[16]", "value": 51, "unit": "%"}, {"measurement": "inhibition zone (IZ)", "setting": "Bacillus subtilis [17]", "value": 11, "unit": "mm"}, {"measurement": "inhibition zone (IZ)", "setting": "Pseudomonas aeruginosa [18]", "value": 21, "unit": "mm"}, {"measurement": "inhibition zone (IZ)", "setting": "Klebsiella pneumoniae [19]", "value": 21, "unit": "mm"}]}, {"compound": "COC(=O)[C@]12Cc3c([nH]c4ccccc34)[C@@H](c3ccc(OC)cc3)N1[C@@H]1c3c(ccc4ccccc34)OC[C@@H]1C2", "values": [{"measurement": "inhibition zone (IZ)", "setting": "Staphylococcus aureus [1]", "value": 18, "unit": "mm"}, {"measurement": "inhibition zone (IZ)", "setting": "Klebsiella pneumoniae [2]", "value": 11, "unit": "mm"}, {"measurement": "inhibition zone (IZ)", "setting": "Pseudomonas aeruginosa [3]", "value": 19, "unit": "mm"}, {"measurement": "inhibition zone (IZ)", "setting": "Pseudomonas aeruginosa [4]", "value": 12, "unit": "mm"}, {"measurement": "Activity", "setting": "[5]", "value": 18, "unit": "%"}, {"measurement": "MIC", "setting": "Macrophomina phaseolina", "value": 95, "unit": "µg/mL"}, {"measurement": "inhibition zone (IZ)", "setting": "Bacillus subtilis [6]", "value": 17, "unit": "mm"}, {"measurement": "Activity", "setting": "[7]", "value": 81, "unit": "%"}, {"measurement": "inhibition zone (IZ)", "setting": "Bacillus subtilis [8]", "value": 20, "unit": "mm"}, {"measurement": "inhibition zone (IZ)", "setting": "Bacillus subtilis [9]", "value": 12, "unit": "mm"}, {"measurement": "inhibition zone (IZ)", "setting": "Pseudomonas aeruginosa [10]", "value": 10, "unit": "mm"}, {"measurement": "inhibition zone (IZ)", "setting": "Staphylococcus aureus [11]", "value": 9, "unit": "mm"}, {"measurement": "inhibition zone (IZ)", "setting": "Staphylococcus aureus [12]", "value": 20, "unit": "mm"}, {"measurement": "inhibition zone (IZ)", "setting": "Staphylococcus aureus [13]", "value": 11, "unit": "mm"}, {"measurement": "inhibition zone (IZ)", "setting": "Klebsiella pneumoniae [14]", "value": 9, "unit": "mm"}, {"measurement": "MIC", "setting": "Fusarium oxysporum", "value": 100, "unit": "µg/mL"}, {"measurement": "inhibition zone (IZ)", "setting": "Klebsiella pneumoniae [15]", "value": 20, "unit": "mm"}, {"measurement": "Activity", "setting": "[16]", "value": 48, "unit": "%"}, {"measurement": "inhibition zone (IZ)", "setting": "Bacillus subtilis [17]", "value": 9, "unit": "mm"}, {"measurement": "inhibition zone (IZ)", "setting": "Pseudomonas aeruginosa [18]", "value": 16, "unit": "mm"}, {"measurement": "inhibition zone (IZ)", "setting": "Klebsiella pneumoniae [19]", "value": 18, "unit": "mm"}]}, {"compound": "COC(=O)[C@]12Cc3c([nH]c4ccccc34)[C@@H](c3ccc(C)cc3)N1[C@@H]1c3c(ccc4ccccc34)OC[C@@H]1C2", "values": [{"measurement": "inhibition zone (IZ)", "setting": "Staphylococcus aureus [1]", "value": 17, "unit": "mm"}, {"measurement": "inhibition zone (IZ)", "setting": "Klebsiella pneumoniae [2]", "value": 12, "unit": "mm"}, {"measurement": "inhibition zone (IZ)", "setting": "Pseudomonas aeruginosa [3]", "value": 20, "unit": "mm"}, {"measurement": "inhibition zone (IZ)", "setting": "Pseudomonas aeruginosa [4]", "value": 14, "unit": "mm"}, {"measurement": "Activity", "setting": "[5]", "value": 26, "unit": "%"}, {"measurement": "MIC", "setting": "Macrophomina phaseolina", "value": 30, "unit": "µg/mL"}, {"measurement": "inhibition zone (IZ)", "setting": "Bacillus subtilis [6]", "value": 16, "unit": "mm"}, {"measurement": "Activity", "setting": "[7]", "value": 87, "unit": "%"}, {"measurement": "inhibition zone (IZ)", "setting": "Bacillus subtilis [8]", "value": 20, "unit": "mm"}, {"measurement": "inhibition zone (IZ)", "setting": "Bacillus subtilis [9]", "value": 14, "unit": "mm"}, {"measurement": "inhibition zone (IZ)", "setting": "Pseudomonas aeruginosa [10]", "value": 8, "unit": "mm"}, {"measurement": "inhibition zone (IZ)", "setting": "Staphylococcus aureus [11]", "value": 9, "unit": "mm"}, {"measurement": "inhibition zone (IZ)", "setting": "Staphylococcus aureus [12]", "value": 19, "unit": "mm"}, {"measurement": "inhibition zone (IZ)", "setting": "Staphylococcus aureus [13]", "value": 12, "unit": "mm"}, {"measurement": "inhibition zone (IZ)", "setting": "Klebsiella pneumoniae [14]", "value": 9, "unit": "mm"}, {"measurement": "MIC", "setting": "Fusarium oxysporum", "value": 85, "unit": "µg/mL"}, {"measurement": "inhibition zone (IZ)", "setting": "Klebsiella pneumoniae [15]", "value": 21, "unit": "mm"}, {"measurement": "Activity", "setting": "[16]", "value": 53, "unit": "%"}, {"measurement": "inhibition zone (IZ)", "setting": "Bacillus subtilis [17]", "value": 9, "unit": "mm"}, {"measurement": "inhibition zone (IZ)", "setting": "Pseudomonas aeruginosa [18]", "value": 17, "unit": "mm"}, {"measurement": "inhibition zone (IZ)", "setting": "Klebsiella pneumoniae [19]", "value": 17, "unit": "mm"}]}]}
